The nature of data set [1]: melting temperature; fluorescence melt of hairpins on a sequencing array, two-state fit, raised by 9.35 °C to match UV melts. The settings on record: sodium 0.088 M. Summed up: (§1)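 Cy3 signals were normalised both to pre-quench Cy3 and to control constructs. They came from library hairpins carrying annealed Cy3 and quencher oligos on a sequenced MiSeq flow cell, imaged in 50 mM Na-HEPES pH 8.0, 25 mM NaCl, in 2.5 °C steps up to 60 °C. Bootstrapped two-state fits gave melting temperature and folding enthalpy, and four replicates were combined by inverse variance. Fitted temperatures were then raised by 9.35 °C to match UV melts.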

Data set [2] is described as follows: folding enthalpy; higher = less favourable; fluorescence melt of hairpins on a sequencing array, two-state fit. The settings on record: sodium 0.088 M. The essentials: as §1

Our source for the Tm and folding enthalpy values is the array DNA melting data of Ke et al. (doi:10.1101/2024.01.08.574731).

As to GGCCTGGGAAACCGGGTC (.((.((....)).)).), the Tm in data set [1] is 49 °C. In addition, the folding enthalpy in data set [2] is -27.7 kcal/mol.

GGCCTGGGAAACTAGGCC (((((.(....).))))): the Tm in data set [1] was found to be 59.2 °C. For the same sequence, the folding enthalpy in data set [2] was -49.7 kcal/mol.

Take GGCCTTCGAAAGAACGCC (((.(((....))).))): the Tm in data set [1] was 44.4 °C. Moreover, in data set [2], the folding enthalpy is -30.7 kcal/mol.

With GGCCTTGGAAACAAGACC ((.((((....)))).)), the Tm in data set [1] was 44.7 °C. Also, in data set [2], the folding enthalpy is -29.1 kcal/mol.

GGCGAAGGAAACCTCGCC (((((.(....).))))): in data set [1], the Tm was 55.3 °C. Besides, the folding enthalpy in data set [2] is -46.7 kcal/mol.

In the case of GGCGAAGGAAACTCCGCC ((((.((....)).)))), the Tm in data set [1] turned out to be 51.1 °C. Moreover, the folding enthalpy in data set [2] was -34.4 kcal/mol.

In the case of GGCGAAGGAAACTTCACC ((.((((....)))).)), the Tm in data set [1] was 42.6 °C. Moreover, the folding enthalpy in data set [2] is -32.8 kcal/mol.

Turning to GGCGAAGGAAACTTTGCC (((.(((....))).))), the Tm in data set [1] is 53.2 °C. Further, the folding enthalpy in data set [2] was -35.8 kcal/mol.

Consider GGCGAATCGAAAGATGCC (((..(((....)))))), for which the Tm in data set [1] was 46.1 °C. Further, the folding enthalpy in data set [2] is -22.5 kcal/mol.

Regarding GGCGACACGAAAGTGGCC (((..(((....)))))), the Tm in data set [1] stood at 53.1 °C. Further, the folding enthalpy in data set [2] was -15.1 kcal/mol.

As to GGCGACGAAAGTCACGCC ((((((....)))..))), the Tm in data set [1] was determined as 54.1 °C. In addition, the folding enthalpy in data set [2] is -27.4 kcal/mol.

As to GGCGACGAAAGTCCGCC ((((((....))).))), the Tm in data set [1] came out at 63.6 °C. Besides, the folding enthalpy in data set [2] is -32.2 kcal/mol.

In the case of GGCGACGAAAGTCGTGCC ((((((....)))..))), the Tm in data set [1] came out at 51.2 °C. Also, in data set [2], the folding enthalpy was -12.7 kcal/mol.

GGCGACGAAAGTCTGCC ((((((....))).))): the Tm in data set [1] turned out to be 59.2 °C. In data set [2], the folding enthalpy was -36.6 kcal/mol.

Take GGCGACGGAAACGCCACC ((.(.((....)).).)): the Tm in data set [1] amounted to 46 °C. Further, in data set [2], the folding enthalpy was -16.9 kcal/mol.

Turning to GGCGAGGGAAACCCCGCC ((((.((....)).)))), the Tm in data set [1] came to 57.9 °C. Further, in data set [2], the folding enthalpy is -46.8 kcal/mol.

Turning to GGCGATCGAAAGATGGCC (((.(((....))).))), the Tm in data set [1] was determined as 57.6 °C. Also, the folding enthalpy in data set [2] is -47.6 kcal/mol.

For GGCGATGGAAACACCGCC ((((.((....)).)))), in data set [1], the Tm came to 54 °C. The folding enthalpy in data set [2] was -51.7 kcal/mol.

Turning to GGCGATGGAAACGTCGCC (((((.(....).))))), the Tm in data set [1] came out at 64.6 °C. Besides, in data set [2], the folding enthalpy is -48.7 kcal/mol.

Turning to GGCGATGGAAACGTCGTC (.(((.(....).))).), in data set [1], the Tm turned out to be 46.2 °C. The folding enthalpy in data set [2] was -39.5 kcal/mol.

Take GGCGATGGAAACGTTGCC (((.(.(....).).))): the Tm in data set [1] came to 44.9 °C. Besides, the folding enthalpy in data set [2] was -37.6 kcal/mol.

In the case of GGCGCACCGAAAGGTGCC (((..(((....)))))), the Tm in data set [1] came out at 47.5 °C. For the same sequence, in data set [2], the folding enthalpy was -6.69 kcal/mol.

As to GGCGCAGGAAACTGCACC ((.((((....)))).)), in data set [1], the Tm is 54.4 °C. Moreover, the folding enthalpy in data set [2] was -29.9 kcal/mol.

Consider GGCGCATCGAAAGATGCC (((..(((....)))))), for which the Tm in data set [1] stood at 45.2 °C. The folding enthalpy in data set [2] was -9.42 kcal/mol.

Regarding GGCGCCACGAAAGTGGCC (((..(((....)))))), the Tm in data set [1] worked out at 48.8 °C. Further, the folding enthalpy in data set [2] was -6.73 kcal/mol.

Regarding GGCGCCCGAAAGGGGCC (((.(((....)))))), the Tm in data set [1] came to 67.4 °C. Also, the folding enthalpy in data set [2] is -17.2 kcal/mol.

GGCGCCGAAAGGCCAGCC ((((((....)))..))): in data set [1], the Tm came out at 61 °C. For the same sequence, the folding enthalpy in data set [2] was -21.1 kcal/mol.

Turning to GGCGCCGAAAGGCGTGCC ((((((....)))..))), in data set [1], the Tm is 54.2 °C. Moreover, in data set [2], the folding enthalpy is -9.73 kcal/mol.

GGCGCCGAAAGGCTAGCC ((((((....)))..))): in data set [1], the Tm is 61.7 °C. For the same sequence, the folding enthalpy in data set [2] is -21.6 kcal/mol.

As for GGCGCCGAAAGGCTGCC ((((((....))).))), the Tm in data set [1] is 67.1 °C. Also, in data set [2], the folding enthalpy was -19.4 kcal/mol.

Turning to GGCGCCGCGAAAGCGGCC (((..(((....)))))), the Tm in data set [1] is 49.1 °C. Besides, the folding enthalpy in data set [2] was -5.39 kcal/mol.

Regarding GGCGCCTCGAAAGAGGCC (((..(((....)))))), the Tm in data set [1] turned out to be 50.5 °C. Moreover, the folding enthalpy in data set [2] was -8.15 kcal/mol.

Take GGCGCTGCGAAAGCAGCC (((..(((....)))))): in data set [1], the Tm is 58.1 °C. Further, in data set [2], the folding enthalpy is -6.28 kcal/mol.

On to GGCGCTGGAAACGGCGTC (.(((.(....).))).), for which the Tm in data set [1] came out at 54.3 °C. The folding enthalpy in data set [2] was -28 kcal/mol.

For the sequence GGCGGACGAAAGTCGCC (((.(((....)))))), the Tm in data set [1] is 68.5 °C. Besides, in data set [2], the folding enthalpy is -28.2 kcal/mol.

As for GGCGGAGGAAACCCCGCC (((((.(....).))))), the Tm in data set [1] stood at 64.5 °C. Further, the folding enthalpy in data set [2] was -33.4 kcal/mol.

As for GGCGGCGAAAGCCATGCC ((((((....)))..))), in data set [1], the Tm is 59.8 °C. Further, the folding enthalpy in data set [2] was -16.5 kcal/mol.

For the sequence GGCGGCGAAAGCCTAGCC ((((((....)))..))), the Tm in data set [1] turned out to be 60.8 °C. Moreover, the folding enthalpy in data set [2] was -21.3 kcal/mol.

Take GGCGGCGCGAAAGCGGCC (((..(((....)))))): the Tm in data set [1] stood at 59.5 °C. For the same sequence, in data set [2], the folding enthalpy is -9.35 kcal/mol.

Regarding GGCGGGCCGAAAGGCGCC (((..(((....)))))), the Tm in data set [1] was 62.3 °C. For the same sequence, the folding enthalpy in data set [2] was -13.2 kcal/mol.

For the sequence GGCGGGGGAAACCCCGTC (.(((((....))))).), the Tm in data set [1] was 65.1 °C. Moreover, in data set [2], the folding enthalpy is -22.7 kcal/mol.

Regarding GGCGGGGGAAACCCTGCC (((.(((....))).))), in data set [1], the Tm came to 65.2 °C. The folding enthalpy in data set [2] was -27 kcal/mol.

As to GGCGGTCGAAAGACGGCC (((.(((....))).))), in data set [1], the Tm turned out to be 68.2 °C. Moreover, the folding enthalpy in data set [2] is -34.5 kcal/mol.

With GGCGGTGGAAACACCGTC (.(((((....))))).), the Tm in data set [1] came to 65.8 °C. Besides, in data set [2], the folding enthalpy is -23.9 kcal/mol.

Take GGCGTACCGAAAGGTGCC (((..(((....)))))): the Tm in data set [1] came out at 54.7 °C. In data set [2], the folding enthalpy was -33.2 kcal/mol.

As for GGCGTATCGAAAGATGCC (((..(((....)))))), the Tm in data set [1] stood at 47.9 °C. Further, the folding enthalpy in data set [2] was -22.5 kcal/mol.

As for GGCGTCCCGAAAGGGGCC (((..(((....)))))), in data set [1], the Tm was determined as 50.4 °C. In data set [2], the folding enthalpy is -14.3 kcal/mol.

Take GGCGTCGAAAGACCCGCC ((((((....)))..))): the Tm in data set [1] was found to be 55.3 °C. In data set [2], the folding enthalpy was -17.5 kcal/mol.

GGCGTCGAAAGACTGCC ((((((....))).))): the Tm in data set [1] is 57 °C. For the same sequence, the folding enthalpy in data set [2] was -36.4 kcal/mol.

On to GGCGTGACGAAAGTCGCC (((..(((....)))))), for which the Tm in data set [1] stood at 57.5 °C. The folding enthalpy in data set [2] was -21.1 kcal/mol.

For the sequence GGCGTGGGAAACCACACC ((.((((....)))).)), the Tm in data set [1] amounted to 50.5 °C. Moreover, the folding enthalpy in data set [2] was -35.3 kcal/mol.

With GGCGTTGGAAACAACACC ((.((((....)))).)), the Tm in data set [1] turned out to be 46.7 °C. In addition, the folding enthalpy in data set [2] was -33.6 kcal/mol.

On to GGCGTTGGAAACAACGTC (.(((((....))))).), for which, in data set [1], the Tm is 57.8 °C. For the same sequence, the folding enthalpy in data set [2] is -25.4 kcal/mol.

As for GGCGTTGGAAACAGCGTC (.((.((....)).)).), the Tm in data set [1] was 44.6 °C. Further, the folding enthalpy in data set [2] was -21.9 kcal/mol.
